PMI activator = increases human mannose-6-phosphate isomerase activity. P34949. purified human PMI, coupled resazurin fluorescence, 20 min; stronger effect = higher value; 1 = vehicle control, 0 substrate-free wells. activation factor at 20 µM. hit rate 0.005% among 190,000;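 active = activation factor of 2 or more at 20 µM, relative to plate controls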
Target sequence (P34949 whole entry, looked up): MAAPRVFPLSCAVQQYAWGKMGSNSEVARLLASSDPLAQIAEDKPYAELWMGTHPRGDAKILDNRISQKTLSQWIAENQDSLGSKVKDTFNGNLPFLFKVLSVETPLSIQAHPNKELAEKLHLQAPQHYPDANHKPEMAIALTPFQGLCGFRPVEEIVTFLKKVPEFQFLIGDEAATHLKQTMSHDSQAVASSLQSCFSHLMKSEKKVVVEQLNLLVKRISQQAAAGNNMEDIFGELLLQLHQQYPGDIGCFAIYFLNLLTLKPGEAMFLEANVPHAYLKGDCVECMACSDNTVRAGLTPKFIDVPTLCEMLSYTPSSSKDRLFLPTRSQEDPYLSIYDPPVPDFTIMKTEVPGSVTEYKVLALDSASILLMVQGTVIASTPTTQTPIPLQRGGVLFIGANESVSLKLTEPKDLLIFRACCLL
L major viab = inhibitors of Leishmania major promastigote growth; hit rate 9% among 200,000; inhibition, % at 10 µM; Leishmania major promastigotes, resazurin fluorescence viability; AID 1063; in the data active = inhibition above about 50%;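 note: promastigotes grown with compound for 44 hours at 28 °C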
WT yeast gro inh = growth inhibition of WT yeast, mitochondrial fusion screen. mitochondrial fusion phenotypic screen, WT strain. inhibition, % at 10 µM. hit rate 2.1% among 190,000. AID 1362; in the data active = inhibition above about 58%; tested in S. cerevisiae
Diaphorase act = diaphorase activation or chemical reduction counter-screen; Diaphorase/resazurin coupled assay, resorufin fluorescence, 16 min; stronger effect = higher value; 1 = vehicle wells, 0 = NADH-free wells; activation factor at 20 µM; hit rate 0.005% among 190,000; AID 1229;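 active = diaphorase activity raised at least twofold by the compound at 20 µM; inactive = activation factor below 2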
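Assay system: bacterial diaphorase enzyme (C. kluyveri) / Input: enzyme 0.07 U/mL final / Medium: 50 mM HEPES pH 7.4 with 4.542 mM MgCl2, 0.005% Tween 20 / Doses: single compound dose of 20 µM, 1% DMSO final / Incubation: 16 min enzyme reaction, ambient temperature / Signal: fluorescence, excitation 544 nm and emission 590 nm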
PMI act hi M6P = PMI (human) activation, high substrate. P34949. coupled PMI enzyme assay, resazurin fluorescence, 20 min; stronger effect = higher value; 1 = untreated enzyme, 0 = substrate-free blank. activation factor at 20 µM. hit rate 0.34% among 190,000;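 active = activation factor of 2 or more at 20 µM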
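Test system: Human PMI in coupled enzyme assay | Input: 15 ng/mL PMI | Medium: HEPES-buffered pH 7.4 with magnesium and detergent | Compound: One concentration, 20 µM, in 1% DMSO | Incubation: Enzyme reaction with compound 20 min at room temperature | Detection: Diaphorase-driven resazurin-to-resorufin fluorescence, excitation 544, emission 590 nm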
Numbers without * were called inactive. This is a sample that favours compounds with a hit; in the whole collection about 10% have one here.

How did COc1c(Cl)cc(Cl)cc1C(=O)Nc1ccc(CN2CCCCC2)cc1 do in these assays?
PMI activator: 1; L major viab: 100*; WT yeast gro inh: 10; Diaphorase act: 1.1; PMI act hi M6P: 1

Results for CC(=O)NS(=O)(=O)c1ccc(NC(=O)C(Sc2ccccc2)c2ccccc2)cc1 (centres undefined) ?
PMI activator: 0.8; L major viab: -12; WT yeast gro inh: -4; Diaphorase act: 0.8; PMI act hi M6P: 0.9

What do the screens show for `CCN(CC)CCNC(=O)c1ccc(Sc2ccc(C)cc2)c(NC(C)=O)c1`?
PMI activator: 1.1; L major viab: -2; WT yeast gro inh: 2; Diaphorase act: 1.1; PMI act hi M6P: 1.1

How did Cc1conc1NC(c1cccs1)c1ccc2cccnc2c1O (centres undefined) do in these assays?
PMI activator: 0.9; L major viab: 99*; WT yeast gro inh: -23; Diaphorase act: 0.7; PMI act hi M6P: 0.7

What do the screens show for `Cc1ccc(C(=O)NNC(=O)C2CCN(c3nccc(C)n3)CC2)cc1`?
PMI activator: 1; L major viab: -3; WT yeast gro inh: 0; Diaphorase act: 0.9; PMI act hi M6P: 1.1

What do the screens show for `O=C(Nc1ccc(Cl)cc1)NC1CCCCC1`?
PMI activator: 1; L major viab: -5; WT yeast gro inh: 2; Diaphorase act: 0.9; PMI act hi M6P: 1

What do the screens show for `O=C(CCCOc1ccccc1)N1CCc2ccccc2C1`?
PMI activator: 0.8; L major viab: -5; WT yeast gro inh: 5; Diaphorase act: 0.9; PMI act hi M6P: 0.9

How did CCCS(=O)(=O)N1CCN(C2CCC(C)CC2)CC1 (centres undefined) do in these assays?
PMI activator: 0.9; L major viab: 32; WT yeast gro inh: -1; Diaphorase act: 0.8; PMI act hi M6P: 1

What do the screens show for `O=C(Nc1ccccc1Cl)Nc1cccnc1Cl`?
PMI activator: 1; L major viab: 8; WT yeast gro inh: -11; Diaphorase act: 0.9; PMI act hi M6P: 1

What do the screens show for `C/C(=N\Nc1ccc(Cl)c(Cl)c1)c1ccc(-n2ccnc2)cc1`?
PMI activator: 1.7; L major viab: 58*; WT yeast gro inh: 69*; Diaphorase act: 0.9; PMI act hi M6P: 2.6*

What do the screens show for `CC1(C)CC(=O)C2=C(C1)Nc1cc3c(cc1C2c1ccc(F)cc1)OCO3` (centres undefined)?
PMI activator: 0.8; L major viab: 100*; WT yeast gro inh: 17; Diaphorase act: 0.7; PMI act hi M6P: 0.9

How did CC1CCCCC1NC(=S)Nc1ccc(SC(F)F)cc1 (centres undefined) do in these assays?
PMI activator: 0.9; L major viab: 18; WT yeast gro inh: 69*; Diaphorase act: 0.8; PMI act hi M6P: 0.9

How did CCOc1ccc(S(=O)(=O)NCCN2CCOCC2)c2ccccc12 do in these assays?
PMI activator: 1; L major viab: 96*; WT yeast gro inh: -4; Diaphorase act: 0.9; PMI act hi M6P: 1

Results for Cc1ccc2c(c1)Sc1ccccc1CC2=O ?
PMI activator: 0.9; L major viab: -1; WT yeast gro inh: 5; Diaphorase act: 1; PMI act hi M6P: 0.9

How did CCOc1cccc(OCCNC2CCCC2)c1 do in these assays?
PMI activator: 0.9; L major viab: 80*; WT yeast gro inh: 8; Diaphorase act: 1; PMI act hi M6P: 0.9

How did Oc1ccccc1CNc1ccc2c(c1)OCCO2 do in these assays?
PMI activator: 0.7; L major viab: 2; WT yeast gro inh: 3; Diaphorase act: 0.8; PMI act hi M6P: 0.7

What do the screens show for `CC1(C)C2CC=C(/C=N/NC(=S)Nc3cccnc3)C1C2` (centres undefined)?
PMI activator: 1; L major viab: 97*; WT yeast gro inh: 15; Diaphorase act: 0.8; PMI act hi M6P: 1

Results for CN(C)CCOCCOc1ccc(Cl)cc1C(C)(C)C ?
PMI activator: 0.9; L major viab: 98*; WT yeast gro inh: 27; Diaphorase act: 0.8; PMI act hi M6P: 1.1

What do the screens show for `COc1ccc(S(=O)(=O)N[C@@H](Cc2ccc(Cl)cc2)C(=O)N2CC[C@@]3(O)CCCC[C@H]3C2)cc1`?
PMI activator: 0.9; L major viab: 86*; WT yeast gro inh: 12; Diaphorase act: 1; PMI act hi M6P: 1

What do the screens show for `CCN1CCN(CC(=O)n2c3c(c4ccccc42)CC(C)CC3)CC1` (centres undefined)?
PMI activator: 0.9; L major viab: 100*; WT yeast gro inh: 8; Diaphorase act: 0.9; PMI act hi M6P: 1

Screens: PubChem, several laboratories
